For test [1], the target named is Beta-2 adrenergic receptor (Cavia porcellus) (UniProt Q8K4Z4).
The target of the next test is T1, Thromboxane A2 receptor (Homo sapiens, UniProt P21731).
T1 sequence (P21731 whole entry): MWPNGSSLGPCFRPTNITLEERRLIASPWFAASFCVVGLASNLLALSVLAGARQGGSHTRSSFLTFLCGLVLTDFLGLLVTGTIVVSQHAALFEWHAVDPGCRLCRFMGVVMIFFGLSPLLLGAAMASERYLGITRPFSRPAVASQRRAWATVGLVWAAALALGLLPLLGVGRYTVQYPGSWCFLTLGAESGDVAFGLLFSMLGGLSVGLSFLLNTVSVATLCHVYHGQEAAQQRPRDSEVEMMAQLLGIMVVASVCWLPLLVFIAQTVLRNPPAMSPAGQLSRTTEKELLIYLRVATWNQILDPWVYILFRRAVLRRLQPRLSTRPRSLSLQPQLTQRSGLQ
The experiment in a line: Inhibitory concentration against radioligand [3H]SQ-29,548 (5 nM) binding to TP receptors in human platelets.

The species named for test [2] is Homo sapiens. The experiment in a line: Inhibitory activity against U-46,619-induced (1 uM) human platelet activation (Serotonin secretion). It counts as functional. In a few lines:
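Aspirin (1 mM) plus drug for 1 min, then U46619 (0.3–1 μM). Supernatant counted by liquid scintillation. Percent secretion = (sample − unstimulated background cpm)/(total − background cpm) × 100. IC50 taken graphically from log concentration–response plots, given as pIC50.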

The species named for test [3] is Homo sapiens. The experiment in a line: Potency ratio of human platelet aggregation. It counts as functional.
In test [4] the target is Beta-1 adrenergic receptor (Cavia porcellus) (UniProt B0FL73). The note with it: Cardiac atrium.
The species entered for test [5] is Homo sapiens. The experiment in a line: Inhibitory activity against U-46,619-induced (1 uM) human platelet activation (aggregation). The class given is functional. In a few lines: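 Human platelet-rich plasma from volunteers free of medication for at least 10 days, with aspirin (1 mM) to block endogenous prostaglandins. Drug and aspirin preincubated 1 min, then U46619 (0.3–1 μM, minimum concentration giving maximal aggregation) added. Turbidometric aggregation monitored for 4 min. IC50 read graphically from percent response versus log concentration plots, reported as pIC50.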

Data on 9 compounds can be found in ChEMBL document CHEMBL1130381, “Synthesis and evaluation of trimetoquinol derivatives: novel thromboxane A2/prostaglandin H2 antagonists with diminished beta-adrenergic agonist activity” (J Med Chem, 1997).

What is called IC50 is the concentration needed to halve the response being measured. Low readings indicate greater potency, high ones weaker potency. A word on the Ki: it is the equilibrium dissociation constant of an inhibitor or competing ligand from its target. Higher therefore signals a looser hold on the target.

Chain of Beta-1 adrenergic receptor (Cavia porcellus) (B0FL73 1-467): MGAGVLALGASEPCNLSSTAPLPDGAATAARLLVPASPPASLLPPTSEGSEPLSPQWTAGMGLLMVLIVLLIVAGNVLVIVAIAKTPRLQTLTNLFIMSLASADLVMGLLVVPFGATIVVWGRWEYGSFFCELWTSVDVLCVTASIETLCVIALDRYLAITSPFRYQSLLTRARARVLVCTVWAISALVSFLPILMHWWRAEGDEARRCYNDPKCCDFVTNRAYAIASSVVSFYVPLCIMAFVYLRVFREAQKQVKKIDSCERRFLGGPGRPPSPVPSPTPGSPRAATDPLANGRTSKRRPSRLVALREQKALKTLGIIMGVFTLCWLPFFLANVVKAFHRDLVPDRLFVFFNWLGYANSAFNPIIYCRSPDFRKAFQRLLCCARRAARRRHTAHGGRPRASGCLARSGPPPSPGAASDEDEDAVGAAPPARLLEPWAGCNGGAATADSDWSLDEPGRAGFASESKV
Chain of Beta-2 adrenergic receptor (Cavia porcellus) (Q8K4Z4 whole entry, looked up): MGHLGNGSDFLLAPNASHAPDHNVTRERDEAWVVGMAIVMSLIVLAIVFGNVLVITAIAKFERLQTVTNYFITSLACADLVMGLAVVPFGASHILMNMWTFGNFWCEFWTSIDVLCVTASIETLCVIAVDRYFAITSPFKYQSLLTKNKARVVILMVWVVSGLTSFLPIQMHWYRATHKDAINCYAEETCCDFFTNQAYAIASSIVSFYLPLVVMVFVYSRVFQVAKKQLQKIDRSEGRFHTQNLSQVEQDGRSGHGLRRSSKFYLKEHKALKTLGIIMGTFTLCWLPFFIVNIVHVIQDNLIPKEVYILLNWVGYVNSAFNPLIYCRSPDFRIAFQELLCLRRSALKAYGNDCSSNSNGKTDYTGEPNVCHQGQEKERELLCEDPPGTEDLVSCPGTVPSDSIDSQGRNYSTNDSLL

With `COc1cc(CC2c3cc(O)c(O)cc3CCN2CCc2ccccc2)cc(OC)c1OC` (configuration not stated), the pD2 in test [1] came to 4.64; in test [4], 4.62. Also, the figures for the IC50 at Thromboxane A2 receptor, in the test listed under Homo sapiens [2] and in the test filed under Homo sapiens [5] were 41.7 µM, 34.7 µM and 38 µM, respectively. The Ki at Thromboxane A2 receptor was 16.2 µM. The Potency ratio in the test filed under Homo sapiens [3] is 0.0302.
With `COc1cc(CC2NCCc3cc(O)c(O)cc32)cc(I)c1OC` (configuration not stated), the Potency ratio in the test filed under Homo sapiens [3] is 1.12.
For the compound `COc1cc(C[C@@H]2NCCc3cc(O)c(O)cc32)cc(OC)c1OC` [TRETOQUINOL], the pD2 in test [1] was found to be 7.26; in test [4], 7.36. Also, the IC50 in the test listed under Homo sapiens [2] is 1.32 µM; in the test filed under Homo sapiens [5], 1.15 µM.
As for `O=[N+]([O-])c1ccc(CC2NCCc3cc(O)c(O)cc32)cc1` (configuration not stated), the results for the pD2 in test [1] and in test [4] were 7.49 and 7.26, respectively. For the same compound, the IC50 was 25.1 µM at Thromboxane A2 receptor, 60.3 µM in the test filed under Homo sapiens [2] and 44.7 µM in the test filed under Homo sapiens [5]. The affinity on Thromboxane A2 receptor corresponds to a Ki of 9.55 µM.
For the compound `O=[N+]([O-])c1cc(CC2NCCc3cc(O)c(O)cc32)ccc1O` (configuration not stated), the pD2 is 6.55 in test [1] and 5.91 in test [4]. Also, the IC50 is 0.871 µM at Thromboxane A2 receptor, 1.12 µM in the test listed under Homo sapiens [2] and 1.26 µM in the test filed under Homo sapiens [5]. The Ki on Thromboxane A2 receptor is 0.339 µM.
Regarding `Nc1ccc(CC2NCCc3cc(O)c(O)cc32)cc1` (configuration not stated), the figures for the pD2 in test [1] and in test [4] were 6.75 and 6.21, respectively. In addition, the IC50 on Thromboxane A2 receptor was 89.1 µM; in the test listed under Homo sapiens [2], 145 µM; in the test listed under Homo sapiens [5], 129 µM. Also, the affinity on Thromboxane A2 receptor corresponds to a Ki of 34.7 µM.
Turning to `COc1cc(N=C2NCCc3cc(O)c(O)cc32)cc(OC)c1OC`, at Thromboxane A2 receptor, the IC50 was 275 µM and the Ki is 120 µM.
For `COc1cc(CC2c3cc(O)c(O)cc3CCN2Cc2ccccc2)cc(OC)c1OC` (configuration not stated), in the test listed under Homo sapiens [3], the Potency ratio is given as 0.0331.
Regarding `COc1cc(NC2=NCCc3cc(O)c(O)cc32)cc(OC)c1OC`, the pD2 in test [1] worked out at 3.95. The figures for the IC50 in the test filed under Homo sapiens [2] and in the test filed under Homo sapiens [5] were 204 µM and 200 µM, respectively. The Potency ratio in the test listed under Homo sapiens [3] was found to be 0.00575.
